Measured values taken from ChEMBL document CHEMBL1159118, “The effect of backbone cyclization on PK/PD properties of bioactive peptide-peptoid hybrids: the melanocortin agonist paradigm” (Bioorg Med Chem, 2010).
Numbered stars: 1 amine (or outer) side, 2 acyl side, 3 side chain; on linkers, the order of the positions; unused ones are H or OH. Bridge positions count the residues as written; N and C are the ends. Square brackets hold non-standard residues; d marks the D form. Peptide text beside a SMILES is read from it. N(2-Aminoethyl)Gly = O=C(CN(CCN[*:3])[*:1])[*:2]; Adipoyl = O=C(CCCCC(=O)[*:2])[*:1]; Glutaryl = O=C(CCCC(=O)[*:2])[*:1]; Suc = O=C(CCC(=O)[*:2])[*:1]; Nphe = O=C(O)CNCc1ccccc1

Key:
[1] = Membrane binding affinity to synthetic dimyristoylphosphatidylcholine/polydiacetylene vesicles assessed as colorimetric response by colorimetric assay; design: concentration or dose not given beside the values
In short: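 Peptide added from 0.4 mg/mL stock to vesicles (0.5 mM total lipids, 25 mM Tris-base pH 8), diluted with water; UV–vis absorbance at 640 and 500 nm; %CR = [(PB0 − PBI)/PB0] × 100, PB = Ablue/(Ablue + Ared); duplicates.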

Melanocortin receptor 3 = Melanocortin receptor 3 (Mus musculus, UniProt P33033); assay: Agonist activity at mouse MC3R expressed in HEK293 cells by beta-galactosidase reporter gene assay; type: functional, cell-based
Chain of Melanocortin receptor 3 (P33033 whole entry): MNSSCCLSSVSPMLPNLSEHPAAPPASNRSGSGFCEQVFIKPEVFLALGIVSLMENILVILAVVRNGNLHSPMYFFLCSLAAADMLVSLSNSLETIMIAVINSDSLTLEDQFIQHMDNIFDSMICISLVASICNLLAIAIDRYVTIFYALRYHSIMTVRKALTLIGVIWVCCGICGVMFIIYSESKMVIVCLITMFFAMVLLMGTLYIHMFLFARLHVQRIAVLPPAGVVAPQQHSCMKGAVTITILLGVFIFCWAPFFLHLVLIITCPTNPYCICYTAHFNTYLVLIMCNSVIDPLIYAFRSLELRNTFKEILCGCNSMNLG

Melanocortin receptor 4 = Melanocortin receptor 4 (Mus musculus, UniProt P56450); assay: Agonist activity at mouse MC4R expressed in HEK293 cells by beta-galactosidase reporter gene assay; type: functional, cell-based
Chain of Melanocortin receptor 4 (P56450 whole entry): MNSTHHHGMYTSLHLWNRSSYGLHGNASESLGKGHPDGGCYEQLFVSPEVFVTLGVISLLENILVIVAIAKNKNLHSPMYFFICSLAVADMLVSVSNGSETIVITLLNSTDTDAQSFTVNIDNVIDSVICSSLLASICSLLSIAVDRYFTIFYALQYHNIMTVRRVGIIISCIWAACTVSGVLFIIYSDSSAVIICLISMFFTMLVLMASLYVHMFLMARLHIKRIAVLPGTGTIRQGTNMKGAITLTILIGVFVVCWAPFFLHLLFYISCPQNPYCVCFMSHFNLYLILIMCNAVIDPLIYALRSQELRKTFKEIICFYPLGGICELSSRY

[2] = Metabolic stability in Wistar rat brush border membrane vesicles assessed as drug degradation up to 90 mins by HPLC; type: ADME, cell membranes; conditions: read-out: Activity
In short: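 Brush border membrane vesicles from duodenum, jejunum and upper ileum of male Wistar rats (200–250 g), Ca2+ precipitation, 13–18-fold marker-enzyme enrichment. Compound incubated with BBMVs at 37 °C for 90 min; duplicate samples at 0, 15, 30, 45, 60, 90 min, quenched 1:1 with ice-cold methanol, centrifuged, analysed by HPLC.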

[3] = biological target: Melanocyte-stimulating hormone receptor (Mus musculus, UniProt Q01727); assay: Agonist activity at mouse MC1R expressed in HEK293 cells by beta-galactosidase reporter gene assay; type: functional, cell-based
Chain of Melanocyte-stimulating hormone receptor (Q01727 whole entry): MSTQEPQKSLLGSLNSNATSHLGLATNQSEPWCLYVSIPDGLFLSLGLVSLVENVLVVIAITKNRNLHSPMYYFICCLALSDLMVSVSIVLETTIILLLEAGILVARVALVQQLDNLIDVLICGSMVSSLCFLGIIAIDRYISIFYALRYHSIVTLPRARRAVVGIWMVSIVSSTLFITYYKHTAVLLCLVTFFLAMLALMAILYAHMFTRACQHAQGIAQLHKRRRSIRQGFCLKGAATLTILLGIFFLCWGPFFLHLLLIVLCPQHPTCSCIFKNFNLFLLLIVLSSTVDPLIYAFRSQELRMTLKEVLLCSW

[4] = (§1) Metabolic stability in rat serum assessed as drug degradation after 4 hrs; type: ADME, cell-free; conditions: read-out: Activity
Melanocortin receptor 5 = Melanocortin receptor 5 (Mus musculus, UniProt P41149); assay: Agonist activity at mouse MC5R expressed in HEK293 cells by beta-galactosidase reporter gene assay; type: functional, cell-based
Chain of Melanocortin receptor 5 (P41149 whole entry): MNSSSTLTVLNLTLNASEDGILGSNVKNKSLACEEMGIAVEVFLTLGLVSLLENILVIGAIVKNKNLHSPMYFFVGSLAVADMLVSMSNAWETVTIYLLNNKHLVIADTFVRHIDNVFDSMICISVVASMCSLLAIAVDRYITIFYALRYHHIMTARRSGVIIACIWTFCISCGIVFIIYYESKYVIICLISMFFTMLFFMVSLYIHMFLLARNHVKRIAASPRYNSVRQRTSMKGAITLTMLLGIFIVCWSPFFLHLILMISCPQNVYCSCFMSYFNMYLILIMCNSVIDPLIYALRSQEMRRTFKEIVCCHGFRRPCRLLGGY

Caco-2 = assay: Ratio of Papp for mannitol to Papp for drug in permeability across apical to basolateral side of human Caco-2 cells; type: ADME, cell-based
[5] = (§2) Metabolic stability in rat serum assessed as drug degradation after 1 hr; type: ADME, cell-free; conditions: read-out: Activity
In short: (§3)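 Incubation in rat serum, sampled at 0, 1, 2 and 5 h; degradation relative to initial concentration.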

Serum [6] = assay: Metabolic stability in rat serum assessed as drug remaining after 3 hrs; type: ADME, cell-free
Serum [7] = assay: as §2; type: ADME, cell-free; conditions: 1 h; in short: as §3
Serum [8] = assay: as §1; type: ADME, cell-free; conditions: 4 h
[9] = biological target: Melanocortin receptor 4 (Mus musculus) (UniProt P56450); assay: Agonist activity at mouse MC4R expressed in HEK293 cells at 100 uM by beta-galactosidase reporter gene assay relative to control; type: functional, cell-based
Chain of Melanocortin receptor 4 (Mus musculus) (P56450 whole entry): as the sequence (P56450 whole entry) above
In short: (§4)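 CRE/β-galactosidase reporter in HEK-293 cells stably expressing the mouse receptor; 6 h peptide exposure with 0.1 mM IBMX; ONPG read at OD 405 nm, normalized to protein content and forskolin (10–4 M) response; % stimulation at highest concentration tested, relative to control; ≥3 independent experiments.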

[10] = biological target: Melanocortin receptor 3 (Mus musculus) (UniProt P33033); assay: Agonist activity at mouse MC3R expressed in HEK293 cells at 100 uM by beta-galactosidase reporter gene assay relative to control; type: functional, cell-based; in short: as §4
Chain of Melanocortin receptor 3 (Mus musculus) (P33033 whole entry): as the sequence (P33033 whole entry) above

In the case of N=C(N)NCCC[C@@H]1NC(=O)[C@@H](Cc2ccccc2)NC(=O)CN(Cc2ccccc2)C(=O)CCCC(=O)NCCN(CC(N)=O)C(=O)[C@H](Cc2c[nH]c3ccccc23)NC1=O, the Activity [1] is reported as 89%, the EC50 (Melanocortin receptor 3) is reported as > 0.1 µM and the EC50 (Melanocortin receptor 4) is reported as 0.64 µM. For the same molecule, the metabolised at 1.5 h [2] was 5%, the EC50 [3] was 0.22 µM and the metabolised at 4 h [4] was > 40%. It also gave an EC50 (Melanocortin receptor 5) of 0.31 µM and a Ratio (Caco-2) of 3.
For NC(=O)[C@H](Cc1c[nH]c2ccccc12)NC(=O)[C@H](CCCN=C(N)N)NC(=O)[C@@H](Cc1ccccc1)NC(=O)[C@@H](N)Cc1ccccc1, the EC50 (Melanocortin receptor 3) was 11.9 µM, the EC50 (Melanocortin receptor 4) was 0.0706 µM and the EC50 [3] was 0.503 µM. The EC50 (Melanocortin receptor 5) was 0.143 µM.
With CC(=O)NCC(=O)N(CC(=O)N[C@H](Cc1ccccc1)C(=O)N[C@@H](CCCNC(=N)N)C(=O)N[C@@H](Cc1c[nH]c2ccccc12)C(=O)NCC(N)=O)Cc1ccccc1 the metabolised at 1 h [5] was 50%, the Activity [1] was 31% and the EC50 (Melanocortin receptor 3) was > 0.1 µM. The EC50 (Melanocortin receptor 4) was 9.82 µM, the metabolised at 1.5 h [2] was 20% and the EC50 [3] was 11.8 µM. It also gave an EC50 (Melanocortin receptor 5) of 3.43 µM.
For N=C(N)NCCC[C@@H]1NC(=O)[C@@H](Cc2ccccc2)NC(=O)CN(Cc2ccccc2)C(=O)CCC(=O)NCCN(CC(N)=O)C(=O)[C@H](Cc2c[nH]c3ccccc23)NC1=O, the Stability (Serum [6]) was “Stable”, the Stability (Serum [7]) was “Stable” and the Activity [1] was < 30%. For the same molecule, the EC50 (Melanocortin receptor 3) was > 0.1 µM, the EC50 (Melanocortin receptor 4) was 1.37 µM and the metabolised at 1.5 h [2] was 5%. The EC50 [3] was 0.38 µM, the Activity (Serum [8]) was “Stable” and the EC50 (Melanocortin receptor 5) was 1.65 µM.
N=C(N)NCCC[C@@H]1NC(=O)[C@@H](Cc2ccccc2)NC(=O)CN(Cc2ccccc2)C(=O)CCCCC(=O)NCCN(CC(N)=O)C(=O)[C@H](Cc2c[nH]c3ccccc23)NC1=O showed an Activity [1] of 90%, an EC50 (Melanocortin receptor 3) of 7.17 µM and an EC50 (Melanocortin receptor 4) of 0.049 µM. For the same molecule, the metabolised at 1.5 h [2] was 5%, the EC50 [3] was 0.12 µM and the metabolised at 4 h [4] was > 40%. It also gave an EC50 (Melanocortin receptor 5) of 0.0081 µM.
In the case of NC(=O)CN1CCNC(=O)CCCCC(=O)N[C@@H](Cc2ccccc2)C(=O)N(Cc2ccccc2)CC(=O)N[C@@H](CCCN=C(N)N)C(=O)N[C@@H](Cc2c[nH]c3ccccc23)C1=O (F[Nphe]RW[N(2-Aminoethyl)Gly]-NH2; linker N-5 via Adipoyl), the EC50 (Melanocortin receptor 3) is reported as > 0.1 µM, the EC50 (Melanocortin receptor 4) is reported as 3.3 µM and the metabolised at 1.5 h [2] is reported as 5%. The EC50 [3] was 1.17 µM and the EC50 (Melanocortin receptor 5) was 0.485 µM.
In the case of N=C(N)NCCC[C@@H]1NC(=O)CN(Cc2ccccc2)C(=O)[C@H](Cc2ccccc2)NC(=O)CCCCC(=O)NCCN(CC(N)=O)C(=O)[C@H](Cc2c[nH]c3ccccc23)NC1=O (F[Nphe]RW[N(2-Aminoethyl)Gly]-NH2; linker N-5 via Adipoyl), the Activity [1] is reported as < 30%.
For NC(=O)CN1CCNC(=O)CCCC(=O)N[C@@H](Cc2ccccc2)C(=O)N(Cc2ccccc2)CC(=O)N[C@@H](CCCN=C(N)N)C(=O)N[C@@H](Cc2c[nH]c3ccccc23)C1=O (F[Nphe]RW[N(2-Aminoethyl)Gly]-NH2; linker N-5 via Glutaryl), the EC50 (Melanocortin receptor 3) was > 0.1 µM, the metabolised at 1.5 h [2] was 5% and the EC50 [3] was 1 µM. The EC50 (Melanocortin receptor 5) was 2.32 µM.
With N=C(N)NCCC[C@@H]1NC(=O)CN(Cc2ccccc2)C(=O)[C@H](Cc2ccccc2)NC(=O)CCCC(=O)NCCN(CC(N)=O)C(=O)[C@H](Cc2c[nH]c3ccccc23)NC1=O (F[Nphe]RW[N(2-Aminoethyl)Gly]-NH2; linker N-5 via Glutaryl) the Activity [9] was 25% and the Activity [1] was < 30%.
With NC(=O)CN1CCNC(=O)CCC(=O)N[C@@H](Cc2ccccc2)C(=O)N(Cc2ccccc2)CC(=O)N[C@@H](CCCN=C(N)N)C(=O)N[C@@H](Cc2c[nH]c3ccccc23)C1=O (F[Nphe]RW[N(2-Aminoethyl)Gly]-NH2; linker N-5 via Suc) the EC50 (Melanocortin receptor 3) was > 0.1 µM, the EC50 (Melanocortin receptor 4) was 3.83 µM and the metabolised at 1.5 h [2] was 5%. For the same molecule, the EC50 [3] was 2.81 µM and the EC50 (Melanocortin receptor 5) was 3.96 µM.
In the case of N=C(N)NCCC[C@@H]1NC(=O)CN(Cc2ccccc2)C(=O)[C@H](Cc2ccccc2)NC(=O)CCC(=O)NCCN(CC(N)=O)C(=O)[C@H](Cc2c[nH]c3ccccc23)NC1=O (F[Nphe]RW[N(2-Aminoethyl)Gly]-NH2; linker N-5 via Suc), the Activity [1] is reported as < 30%.
In the case of CC(=O)NCC(=O)N[C@@H](Cc1ccccc1)C(=O)N(CC(=O)N[C@@H](CCCNC(=N)N)C(=O)N[C@@H](Cc1c[nH]c2ccccc12)C(=O)NCC(N)=O)Cc1ccccc1 (HELM PEPTIDE1{[ac].G.F.[O=C(CN(Cc1ccccc1)[*:1])[*:2]].R.W.G.[am]}$$$$V2.0), the Stability (Serum [6]) is reported as “Unstable”, the Activity [1] is reported as < 30% and the EC50 (Melanocortin receptor 3) is reported as > 0.1 µM. It also gave an EC50 (Melanocortin receptor 4) of 0.0088 µM, a metabolised at 1.5 h [2] of 20% and an EC50 [3] of 0.22 µM. It also gave an EC50 (Melanocortin receptor 5) of 0.0162 µM.
In the case of CC(=O)NCC(=O)N(CC(=O)N(CC(=O)N[C@@H](CCCNC(=N)N)C(=O)N[C@@H](Cc1c[nH]c2ccccc12)C(=O)NCC(N)=O)Cc1ccccc1)Cc1ccccc1 (HELM PEPTIDE1{[ac].G.[O=C(CN(Cc1ccccc1)[*:1])[*:2]].[O=C(CN(Cc1ccccc1)[*:1])[*:2]].R.W.G.[am]}$$$$V2.0), the Stability (Serum [6]) is reported as “Unstable”, the Activity [10] is reported as 40% and the Activity [1] is reported as < 30%. It also gave an EC50 (Melanocortin receptor 4) of 0.0105 µM, a metabolised at 1.5 h [2] of 20% and an EC50 [3] of 0.24 µM. The EC50 (Melanocortin receptor 5) was 0.0081 µM.
In the case of NC(=O)CN1CCNC(=O)CCCCC(=O)N(Cc2ccccc2)CC(=O)N(Cc2ccccc2)CC(=O)N[C@@H](CCCN=C(N)N)C(=O)N[C@@H](Cc2c[nH]c3ccccc23)C1=O ([Nphe][Nphe]RW[N(2-Aminoethyl)Gly]-NH2; linker N-5 via Adipoyl), the EC50 (Melanocortin receptor 3) is reported as > 0.1 µM, the EC50 (Melanocortin receptor 4) is reported as 1.7 µM and the metabolised at 1.5 h [2] is reported as 5%. The EC50 [3] was 0.99 µM and the EC50 (Melanocortin receptor 5) was 0.32 µM.
With N=C(N)NCCC[C@@H]1NC(=O)CN(Cc2ccccc2)C(=O)CN(Cc2ccccc2)C(=O)CCCCC(=O)NCCN(CC(N)=O)C(=O)[C@H](Cc2c[nH]c3ccccc23)NC1=O ([Nphe][Nphe]RW[N(2-Aminoethyl)Gly]-NH2; linker N-5 via Adipoyl) the Activity [1] was < 30%.
With NC(=O)CN1CCNC(=O)CCCC(=O)N(Cc2ccccc2)CC(=O)N(Cc2ccccc2)CC(=O)N[C@@H](CCCN=C(N)N)C(=O)N[C@@H](Cc2c[nH]c3ccccc23)C1=O ([Nphe][Nphe]RW[N(2-Aminoethyl)Gly]-NH2; linker N-5 via Glutaryl) the EC50 (Melanocortin receptor 3) was > 0.1 µM, the EC50 (Melanocortin receptor 4) was 2.25 µM and the metabolised at 1.5 h [2] was 5%. For the same molecule, the EC50 [3] was 1.68 µM, the EC50 (Melanocortin receptor 5) was 0.35 µM and the Ratio (Caco-2) was 3.
For N=C(N)NCCC[C@@H]1NC(=O)CN(Cc2ccccc2)C(=O)CN(Cc2ccccc2)C(=O)CCCC(=O)NCCN(CC(N)=O)C(=O)[C@H](Cc2c[nH]c3ccccc23)NC1=O ([Nphe][Nphe]RW[N(2-Aminoethyl)Gly]-NH2; linker N-5 via Glutaryl), the Activity [1] was < 30%.
With N=C(N)NCCC[C@@H]1NC(=O)CN(Cc2ccccc2)C(=O)CN(Cc2ccccc2)C(=O)CCC(=O)NCCN(CC(N)=O)C(=O)[C@H](Cc2c[nH]c3ccccc23)NC1=O ([Nphe][Nphe]RW[N(2-Aminoethyl)Gly]-NH2; linker N-5 via Suc) the Activity [1] was < 30%, the EC50 (Melanocortin receptor 3) was > 0.1 µM and the EC50 (Melanocortin receptor 4) was 1.96 µM. It also gave a metabolised at 1.5 h [2] of 5%, an EC50 [3] of 0.62 µM and an EC50 (Melanocortin receptor 5) of 2.95 µM.
